Measurements reported in paper PMC11629119 (Pharmacology Research & Perspectives, 2024).
Where “and” joins values, the source holds several entries; their conditions need not be identical. Equal entries are not always repeated. Entries after “also recorded” stand apart in the source; their conditions may differ. Marks after values point to notes of the source that are not given here. Each block holds one molecule with its values, some of them ahead of it.

Tests used:
[1] = test system: CYP2E1; experiment: Gene expression q‐RT‐PCR in HepaRG, CYP2E1; assay type: cell-based, human; details: 7‐day exposure
Procedure, shortened: (§1)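 HepaRG seeded at 2.25 × 10⁵ cells/cm² in 96-well plates for 7 days. RNA extracted with Qiazol/TRIzol plus glycogen. Reverse transcription with M-MLV and oligo dT. TaqMan probe qPCR program: 95°C 10 min, then 40 cycles of 95°C 15 s and 60°C 1 min.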

[2] = test system: ADH1C; experiment: Gene expression q‐RT‐PCR in HepaRG, ADH1C; assay type: cell-based, human; details: 7‐day exposure
Procedure, shortened: as §1

[3] = test system: ALDH2; experiment: Gene expression q‐RT‐PCR in HepaRG, ALDH2; assay type: cell-based, human; details: 7‐day exposure
Procedure, shortened: as §1

[4] = Data derived from Pubchem ref PubChem (nih.gov); cited from earlier work
[5] = test system: human hepatocytes; details: EGME, from reported Km and Vmax applying the scaling factors of this study
[6] = test system: human hepatocytes; details: EGME; cited from earlier work
[7] = used for β‐PGME to PG in TK model; ref Gargas et al. [55]; cited from earlier work
[8] = test system: 2D HepaRG; experiment: Cell viability assay; assay type: cell-based; details: Homo sapiens
Procedure, shortened: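 HepaRG seeded at 2.25 × 10⁵ cells/cm² in 96-well plates 7 days before exposure; plates gas-permeable sealed. Ranges: glycol ethers 10–1000 mM, metabolites 1–25 mM, ethanol 1–600 mM. Highest-concentration solutions neutralised to pH 7.4 with NaOH, filter-sterilised. ATP by CellTiter-Glo luminescence at 48 h and 7 days, as % untreated control. EC50 calculated. N = 3–4 biological repeats, triplicates.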

[9] = test system: 3D HepaRG; experiment: Cell viability assay; assay type: cell-based, human; details: for higher toxicity of metabolite compared to its solvent (EC50, 3D HepaRG): 2‐MPA vs β‐PGME, 2‐MAA vs EGME; for EC50: Homo sapiens, HepaRG
Procedure, shortened: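 HepaRG spheroids formed from 3000 cells/well in U-bottom plates, 7 days pre-exposure. Dosing: half the medium replaced with twofold-concentrated compound; plates gas-permeable sealed. Ranges: glycol ethers 10–1000 mM, acid metabolites 1–25 mM, ethanol 1–600 mM; top solutions neutralised to pH 7.4, filtered. ATP by CellTiter-Glo luminescence at 48 h and 7 days, % of untreated control. EC50 calculated. N = 3–4 biological repeats, triplicates.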

[10] = TK model parameter; ref Kerns et al. [54]; cited from earlier work
[11] = TK model parameter; ref Devanthéry et al. [20]; cited from earlier work
[12] = test system: ADH / ALDH in human liver S9 fraction; experiment: Inhibition of 2‐MPA formation in S9 incubations; assay type: biochemical; details: 5 mM β‐PGME, S9, NAD+ only, 45 min
Procedure, shortened: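 Human liver S9 (2 mg/mL) in 100 mM potassium phosphate pH 7.4, 3 mM MgCl₂. Substrate 5 mM, chosen below ADH saturation; NAD⁺ as sole cofactor. ADH inhibitor at 50 μM or ALDH inhibitor at 10 μM, final. 5 min preincubation; cofactor starts reaction; 45 min, 37°C, 300 rpm. Stopped with ice-cold acetonitrile. Acid metabolite by HPLC-MS/MS. N = 3, duplicates. One-way ANOVA/Dunnett versus control.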

[13] = S9 fraction incubation, Michaelis–Menten kinetics β‐PGME to 2‐MPA; assay type: in vitro ADME, human; details: human, human liver S9 fraction, pH 7.4
Procedure, shortened: (§2)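 Human liver S9 (2 mg/mL), 100 mM phosphate pH 7.4, 3 mM MgCl₂, substrate 0.1–8 mM; 1 mM NAD⁺ plus 1 mM NADPH start the reaction after 5 min preincubation. 45 min, 37°C; cofactor-free controls; acetonitrile stop. Metabolite by HPLC-MS/MS. Km/Vmax by nonlinear Michaelis–Menten fit; CLint = Vmax/Km. Scaled via physiological factors; well-stirred model (QH 20.7 mL/min/kg, fu,inc by Hallifax–Houston). N = 3, duplicates.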

[14] = test system: human liver subcellular fraction (S9); experiment: as above; assay type: in vitro ADME
Procedure, shortened: as §2

[15] = S9 fraction incubation, solvent loss and metabolite formation; assay type: in vitro ADME, human; details: human, human liver S9 fraction; for microsomal CLint at 700 μM: pH 7.4, CLint, in vitro, S9, measured, 700 μM β‐PGME; for CLint scaled at 700 μM: pH 7.4, Predicted CL int, in vivo
Procedure, shortened: (§3)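 S9 2 mg/mL, 100 mM phosphate pH 7.4, 3 mM MgCl₂, 1 mM NAD⁺/NADPH; substrate 700 μM, 37°C. Aliquots at 1, 12, 23, 34, 45 min quenched with 2 volumes ice-cold acetonitrile; cofactor-free controls. Elimination or formation constant from slope of ln % parent remaining or ln metabolite versus time; CLint = k × volume / S9 protein. Scaled to CLh with well-stirred model. N = 3, duplicates.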

[16] = test system: human liver subcellular fraction (S9); experiment: as above; assay type: in vitro ADME; details: for In vitro predicted hepatic organ clearance (CL h), CLmetMPA: measured; for Predicted CL h: well‐stirred liver model
Procedure, shortened: as §3

[17] = Metabolite formation in the 3D HepaRG liver model; assay type: in vitro ADME, human; details: human, 3D HepaRG spheroids
Procedure, shortened: (§4)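 HepaRG spheroids (79 per well, 2772 cells each) formed 7 days in ultra-low-attachment micro-arrays. Substrate added as threefold concentrate to 5 mM final; 37°C, 5% CO₂, sealed. Supernatant sampled at 1, 15, 30, 45 min and 1, 6, 24 h, acetonitrile-quenched. Metabolite by HPLC-MS/MS. Formation constant from ln concentration versus time over 60 min; CLint per million cells. fu,inc by Kilford method (1.46 × 10⁶ cells/mL); well-stirred CLh. N = 3.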

[18] = test system: 3D HepaRG; experiment: Metabolite formation in the 3D HepaRG liver model; assay type: in vitro ADME, human; details: 3D HepaRG, metabolite formation
Procedure, shortened: as §4

[19] = plasma binding; measured data derived from literature ref 32; cited from earlier work
[20] = cited from earlier work
[21] = test system: 3D HepaRG; experiment: Albumin ELISA assay in 3D HepaRG supernatant; assay type: cell-based, human; details: 3D HepaRG exposed to 16 mM APAP for 48 h; untreated 78.4 ± 22.9 ng/mL
[22] = β‐PGME → 2‐MPA, S9 2 mg/mL, 45 min

Structure (SMILES): COCCO [EGME, 2‐Methoxyethanol]
expression of CYP2E1 [1]: not induced | expression of ADH1C [2]: not induced | expression of ALDH2 [3]: not induced | logP [4]: −0.80 | calculated in vitro CLint [5]: 0.62 µL/min/mg | V max [6]: 61.3 nmol/h/10^6 cells | Kinetic constant EGME → EG (ethylene glycol) (CLmetPG) [7]: 5 mL/min/kg

Structure (SMILES): COC(C)C(=O)O (stereo not drawn) [2‐MPA, 2‐Methoxypropionic acid]
EC50 ([8]; 48 h): 81 mM | EC50 ([8]; 168 h): 34 mM | higher toxicity of metabolite compared to its solvent (EC50, 3D HepaRG) [9]: approximately fourfold; also recorded: approximately four times lower | EC50 ([9]; 48 h): 46 mM | EC50 ([9]; 168 h): 26 mM | Permeability coefficient (BBB) (PeMPA) [10]: 100 ×10⁻⁶ cm/s | Urinary excretion rate of 2‐MPA (KMPA) [11]: 0.09 h⁻¹

expression of CYP2E1 [1]: not induced
Structure (SMILES): CCO [ethanol]
expression of ADH1C [2]: not induced | expression of ALDH2 [3]: not induced

Structure (SMILES): c1ccc(-c2ccc3nc(-c4ccccc4)cn3c2)cc1 [GA11, 2,6‐diphenylimidazo[1,2‐a]pyridine]
2‐MPA formation compared to control incubations ([12]; 10 μM GA11 (ALDH inhibitor)): significantly reduced

CLint scaled [13]: 0.6 ± 0.09 mL/min/kg | microsomal CLint [13]: 0.19 ± 0.03 µL/min/mg | Predicted CL h ([14]; S9, calculated (Vmax/Km), well‐stirred liver model): 0.36 ± 0.05 mL/min/kg | In vitro predicted hepatic organ clearance (CL h), CLmetMPA ([14]; S9, metabolite formation, calculated (V max/K m)): 0.36 mL/min/kg | microsomal CLint at 700 μM ([15]; metabolite formation): 40.9 ± 5.19 µL/min/mg | microsomal CLint at 700 μM ([15]; solvent loss): 3.8 ± 2.14 µL/min/mg | CLint scaled at 700 μM ([15]; S9, metabolite formation): 127 ± 16.1 mL/min/kg | CLint scaled at 700 μM ([15]; S9, solvent loss): 11.8 ± 6.67 mL/min/kg | In vitro predicted hepatic organ clearance (CL h), CLmetMPA ([16]; S9, metabolite formation): 16.4 mL/min/kg | Predicted CL h ([16]; S9, metabolite formation): 16.4 ± 0.47 mL/min/kg | In vitro predicted hepatic organ clearance (CL h), CLmetMPA ([16]; S9, solvent loss): 5 mL/min/kg | clearance ranking based on in vitro predicted CLh values ([16]; overall generated CLh values (S9 and 3D HepaRG), reported clearance rankings): low to medium clearance compound | CLint scaled at 5 mM [17]: 28.2 ± 2.5 mL/min/kg | hepatocyte CLint at 5 mM [17]: 9.34 ± 0.83 µL/min/1e6 cells | microsomal CLint at 5 mM [17]: 9.62 ± 0.85 µL/min/mg | In vitro predicted hepatic organ clearance (CL h), CLmetMPA ([18]; measured): 9.07 mL/min/kg | Predicted CL h ([18]; well‐stirred liver model): 9.07 ± 0.44 mL/min/kg
Structure (SMILES): COC(C)CO (stereo not drawn) [β‐PGME, 2‐Methoxypropan‐1‐ol]
EC50 ([9]; 168 h): 86 mM | K m [14, 22]: 5.572 ± 2.171 mM | V max [14, 22]: 1.04 ± 0.28 nmol/min/mg | Predicted CL h ([16]; S9, solvent loss): 5.00 ± 2.52 mL/min/kg and 5.03 ± 2.52 mL/min/kg | logP [4]: −0.49 −0.49 | fu,b [19]: 0.540 ^c 0.540 ^c | excretion of conjugated β‐PGME [20]: 3% | β‐PGME excreted as 2‐MPA ([20]; published rat studies): more than 60%

albumin secretion (albumin concentration in medium) [21]: 1.78 ± 0.68 ng/mL
Structure (SMILES): CC(=O)Nc1ccc(O)cc1 [APAP, acetaminophen]

Structure (SMILES): COCC(=O)O [2‐MAA, 2‐Methoxyacetic acid, reference compound]
EC50 ([8]; 48 h): 31 mM | EC50 ([8]; 168 h): 16 mM | higher toxicity of metabolite compared to its solvent (EC50, 3D HepaRG) [9]: ~50 fold | EC50 ([9]; 48 h): 11 mM | EC50 ([9]; 168 h): 9 mM | logP [4]: −0.30

expression of CYP2E1 [1]: not induced
Structure (SMILES): COCC(C)O (stereo not drawn) [PGME, 1‐Methoxypropan‐2‐ol]
EC50 ([9]; 168 h): 96 mM | expression of ADH1C [2]: not induced | expression of ALDH2 [3]: not induced | logP [4]: −0.49 −0.49 | fu,b [19]: 0.540 ^c 0.540 ^c

Structure (SMILES): Cc1cn[nH]c1 [fomepizole, 4‐methyl pyrazole]
2‐MPA formation compared to control incubations ([12]; 50 μM fomepizole (ADH inhibitor)): significantly reduced
